Bioassay records (PubChem BioAssay)
DNA FID counter – compounds displacing fluorescent DNA intercalator, primary screen, artefact control for HCV NS3 helicase inhibitor project, biochemical, FID fluorescence; 290,000 tested, 0.17% active; AID 1845, 2009; inhibition, % at 7.9 µM; DNA fluorescent intercalator displacement; in the data active = inhibition above about 37%;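 also: 0% = vehicle and 100% = reference compound; higher means more ethidium bromide displaced from hairpin DNA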
IMP-1 inh – IMP-1 metallo-beta-lactamase inhibitors, primary screen, biochemical, epi-absorbance readout, Pseudomonas aeruginosa enzyme; purified IMP-1, nitrocefin hydrolysis, epi-absorbance fluorescence; metallo-beta-lactamase IMP-1 (Pseudomonas aeruginosa); inhibition, % at 5.6 µM; 290,000 tested, 0.45% active;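 active = inhibition above the mean plus 3 SD of all compounds in the same screening run, cut at about 4.5% in these data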;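 also: 0% = IMP-1 with DMSO and 100% = DMSO wells lacking enzyme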
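System – purified recombinant IMP-1 beta-lactamase · Input – IMP-1 dispensed at 0.2 nM · Timing – 15 min preincubation plus 25 min reaction at 25 °C · Signal – Epi-absorbance fluorescence, 480 nm excitation, 530 nm emission · Measure – percent IMP-1 inhibition derived from blank-referenced optical density · Controls – Enzyme-plus-DMSO low control, enzyme-free DMSO high control · Replication – singlicate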
VIM-2 inh – VIM-2 metallo-beta-lactamase inhibitors, primary screen, biochemical, epi-absorbance readout, Pseudomonas aeruginosa enzyme | purified VIM-2, nitrocefin hydrolysis, epi-absorbance fluorescence | inhibition, % at 5.6 µM | 290,000 tested, 0.89% active | AID 1527, 2009;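 active = inhibition above the mean of all tested compounds plus 3 SD, cutoff set per screening run, cut at about 7.5% in these data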;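 also: red hydrolysis product quenches plate fluorescence so inhibitors raise well fluorescence; 0% = enzyme with DMSO and 100% = DMSO without enzyme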
NALP1 yeast inh – NALP1 inflammasome inhibitors in reconstituted yeast, colorimetric, S. cerevisiae, triplicate retest | S. cerevisiae NALP1/ASC/caspase-1 growth, X-gal OD620, 72 h | inhibition, % at 10 µM | 280,000 tested, 0.61% active; in the data active = inhibition mostly above about 24%, no sharp cut-off; inactive = mostly below about 32%
SUMO HTRF inh – inhibitors of in vitro SUMOylation cascade, primary screen, biochemical, HTRF, uHTS; SUMO-conjugating enzyme UBC9 (Homo sapiens), P63279; 290,000 tested, 0.36% active; inhibition, % at 35 µM; HTRF SUMOylation assay, SAE1/SAE2 + UBC9; in the data active = inhibition above about 50%, passing the limit was not always enough
Target sequence (P63279 whole entry, looked up): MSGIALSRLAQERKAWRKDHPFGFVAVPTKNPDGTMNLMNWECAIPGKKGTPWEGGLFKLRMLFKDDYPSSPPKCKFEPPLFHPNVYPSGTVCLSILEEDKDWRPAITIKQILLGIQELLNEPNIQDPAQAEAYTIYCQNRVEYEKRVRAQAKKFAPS
SUMO Mot1 rescue – yeast Mot1-301 growth rescue at high temperature, primary screen, SUMOylation pathway inhibitor project, S. cerevisiae, ATP luminescence, 38.5C; S. cerevisiae Mot1-301 growth rescue; percent above DMSO median, 100 means doubled; growth rescue, % at 18.8 µM; 320,000 tested, 1% active;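 active = every valid replicate shows activation above 250% relative to neutral control wells; inactive = the rest, any valid replicate at or below 250%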;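 also: OY570 slx delta 5 strain wells were the positive control but not used for scaling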
Starred values were filed as active, the others as inactive; x = not tested or not shown. Shown are actives, neighbours in structure and some others; about 2.9% of the full set was active somewhere.

SMILES | DNA FID counter | IMP-1 inh | VIM-2 inh | NALP1 yeast inh | SUMO HTRF inh | SUMO Mot1 rescue
COC(=O)c1cc(OC)c(OC)cc1NC(=O)c1ccco1 | -14.2 | -2.5 | 8.9* | 2.2 | 9.4 | 6.8
COC(=O)c1ccc(CSc2nc3ccccc3c(=O)n2C)o1 | -26.3 | 1.2 | 6.0 | 21.4 | 1.4 | 4.3
CC(=O)c1c(N2CCCC2)nc(=S)n(-c2ccccc2)c1C | 0.8 | -2.0 | -1.9 | 37.5* | -8.8 | -16.2
CCCCCCCCCn1c2c(c(=N)c3c1CCC3)CCC2 | 8.5 | -1.8 | 0.7 | 27.1* | 18.1 | 483.1*
CN(C)CCCOC(=O)CCc1ccccc1 | -2.6 | -0.5 | 1.5 | 36.4 | -8.4 | 335.7
O=C(NCC1CCCO1)c1nc(Cn2ccc([N+](=O)[O-])n2)no1 (stereo not drawn) | -8.8 | -3.6 | -4.6 | -8.8 | 13.3 | -10.3
N#CCc1nnc2n1-c1ccccc1CCC2 | -2.4 | 11.9* | -2.2 | 4.0 | 21.3 | -14.1
CC(=O)Nc1ccc(NC(=O)CCn2c(=O)oc3ccccc32)cc1 | -5.7 | -3.0 | 0.2 | 14.3 | 2.7 | -12.8
CCOC(=O)Cc1csc(NC(=O)Cc2ccc(Br)cc2)n1 | -10.4 | -2.9 | -0.6 | 35.4* | 11.5 | 23.4
Cc1cc(NCCN2CCOCC2)n2nc(C)c(-c3ccccc3)c2n1 | -10.2 | -3.2 | -3.7 | -0.2 | 6.4 | 1.0
O=C(NCc1cccs1)C1CCCN(c2nc3ccccc3o2)C1 (stereo not drawn) | -2.2 | 4.8* | 0.8 | 19.3 | 4.9 | 2.3
COc1cccc(-c2cc(C(=O)NCc3ccco3)no2)c1 | -24.3 | -1.5 | 0.3 | 29.2* | -2.2 | -6.8
O=C(O)/C=C/C(=O)N1CCN(c2cccc(Cl)c2)CC1 | 2.5 | -2.0 | -2.8 | -5.8 | 2.6 | 8.4
COc1ccc(NC(=O)C2CCN(C(=O)[C@@H]3Cc4ccccc4CN3C(=O)OC(C)(C)C)CC2)cc1 | -48.9 | -1.6 | -1.8 | -12.7 | -10.6 | -1.4
CCC(C)Nc1nc(-c2cccc(OC)c2O)nc2ccccc12 (stereo not drawn) | -1.4 | -1.8 | 1.5 | 14.6 | -23.7 | 3.8
O=C(NCc1ccco1)c1cc2nc(C3CC3)cc(C(F)(F)F)n2n1 | -11.3 | -1.2 | 0.7 | 7.5 | 10.4 | -6.0
CC1CCc2c(C(=O)Nc3ccc(N4CCOCC4)cc3)csc2C1 (stereo not drawn) | -7.5 | -1.5 | -0.7 | 27.2* | 11.7 | 2.1
COc1ccc(NS(=O)(=O)c2cc(NC(=O)C3=NN(c4ccccc4)C(=O)CC3)ccc2OC)cc1 | x | x | x | x | x | -11.5
COc1ccc(CNC(=O)c2cc3c(=O)n4cccc(C)c4nc3n(CC3CCCO3)c2=N)cc1 (stereo not drawn) | 20.6 | -1.5 | 3.2 | 35.6* | 26.8 | 12.0
FC(F)(F)c1ccccc1-n1c(-c2ccco2)n[nH]c1=S | -16.3 | -1.5 | 9.9* | 0.9 | 6.4 | 3.5
CCN1CCN(c2cc(C)c3cc(NC(=O)c4ccccc4F)ccc3n2)CC1 | 21.4 | 2.1 | 3.5 | 36.7* | 14.7 | x
O=C(N1CCc2[nH]c3ccccc3c2C1)C(F)(F)F | 2.8 | -2.9 | -2.7 | 4.2 | -10.3 | 46.6
C=CCc1ccc(OCC(O)CN2CCc3ccccc3C2)c(OC)c1 (stereo not drawn) | 6.0 | -1.2 | -0.2 | 24.0 | 4.4 | 19.3
CC(C)N(C(=O)CSc1nnc(Cn2nnc3ccccc32)n1C)C(C)C | -11.5 | -3.6 | 1.6 | 5.9 | 19.1 | 4.7
COc1ccccc1/C=C1\SC(=S)N(CCC(=O)Nc2ccc(C(=O)O)c(O)c2)C1=O | 38.3* | -2.8 | -0.8 | 5.9 | 8.7 | 24.7
